# In ChEMBL document CHEMBL1152229, “Synthesis of potent water-soluble tissue transglutaminase inhibitors” (Bioorg Med Chem Lett, 2008):
# Tests used:
# [1] = Inhibition of guinea pig liver transglutaminase 2 using 5-(biotinamido)pentylamine as substrate by enzyme linked sorbent assay; parameters: species or system Cavia porcellus
# How it was run: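 Wells coated with N,N'-dimethylcasein received TG2 (2 ng ml-1), biotinyl-5-pentylamine, CaCl2 (5 mM), DTT (5 mM) and a range of inhibitor concentrations, then were incubated for 1 h at 37 °C. Incorporated biotinyl-5-pentylamine was quantified with Extravidin peroxidase and o-phenylenediamine colour development.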
# [2] = Aqueous solubility of the compound; type: physicochemical
# [3] = species on record: Cavia porcellus; assay: Inhibition of guinea pig liver transglutaminase 2 at 5 uM preincubated for 60 mins in the presence of Ca2+; parameters: scale not given: the % may be the effect or the level left
# [4] = system: Rattus norvegicus; assay: Protective effect against kidney dysfunction in Wistar rat subtotal 5/6 nephrectomy model of kidney scarring assessed as reduction in scarring administered through osmotic pump measured after 84 days of surgery; type: functional; parameters: scale not given: the % may be the effect or the level left
IC50 [1] [µM],SMILES,also measured
> 200,O=C(N[C@@H](Cc1ccccc1)C(=O)NCC1CC(Br)=NO1)OCc1ccccc1 (stereo partly specified),"solubility ([2]; water, read-out: solubility): < 1 mg/mL"
3,Cc1c(C)[n+](C)c(SCC(=O)CC[C@H](NC(=O)[C@H](Cc2ccccc2)NC(=O)OCc2ccccc2)C(=O)O)n1C,
150,C[S+](C)CC(=O)CC[C@H](NC(=O)[C@H](CCCCN)NC(=O)OCc1ccccc1)C(=O)O,
300,C[S+](C)CC(=O)CC[C@H](NC(=O)[C@H](Cc1ccccc1)NC(=O)OC(C)(C)C)C(=O)O,
20,C[C@H](NC(=O)OCc1ccccc1)C(=O)N[C@@H](CCC(=O)C[S+](C)C)C(=O)O,
8,C[S+](C)CC(=O)CC[C@H](NC(=O)CNC(=O)OCc1ccccc1)C(=O)O.[Br-],"solubility ([2]; water, read-out: solubility): 1000 mg/mL"
20,CC[S+](CC)CC(=O)CC[C@H](NC(=O)[C@H](Cc1ccccc1)NC(=O)OCc1ccccc1)C(=O)O,
110,C[S+](C)CC(=O)CC[C@H](NC(=O)[C@H](Cc1ccccc1)NC(=O)Cc1ccccc1)C(=O)O,
30,C[S+](C)CC(=O)CC[C@H](NC(=O)[C@H](Cc1ccccc1)NC(=O)OCC1c2ccccc2-c2ccccc21)C(=O)O,
5,C[S+](C)CC(=O)CC[C@H](NC(=O)[C@@H]1CCCN1C(=O)OCc1ccccc1)C(=O)O.[Br-],"Activity [3]: 77%; solubility ([2]; water, read-out: solubility): 500 mg/mL"
12,C[S+](C)CC(=O)CC[C@H](NC(=O)[C@H](Cc1c[nH]c2ccccc12)NC(=O)OCc1ccccc1)C(=O)O,
28,C[S+](C)CC(=O)CC[C@H](NC(=O)[C@H](CC(=O)O)NC(=O)OCc1ccccc1)C(=O)O,
5,C[S+](C)CC(=O)CC[C@H](NC(=O)[C@H](Cc1ccccc1)NC(=O)OCc1ccccc1)C(=O)O.[Br-] (stereo in doubt; 4n),solubility ([2]; buffer): 67 mg/mL
4,CC(=O)CSc1n(C)cc[n+]1C.[Cl-],"solubility ([2]; water, read-out: solubility): 200 mg/mL"
18,C[S+](C)CC(=O)CC[C@H](NC(=O)[C@@H]1C[C@@H](O)CN1C(=O)OCc1ccccc1)C(=O)O,
350,CC[C@H](C)[C@H](NC(=O)OCc1ccccc1)C(=O)N[C@@H](CCC(=O)C[S+](C)C)C(=O)O,
10,C[S+](C)CC(=O)CC[C@H](NC(=O)[C@H](Cc1ccccc1)NC(=O)OCc1ccccc1)C(=O)O.[Br-] (stereo in doubt; 4d),Activity [4]: 90%; solubility ([2]; buffer): 167 mg/mL
8,C[S+](C)CC(=O)CC[C@H](NC(=O)[C@H](Cc1ccccc1)NC(=O)OCCc1ccccc1)C(=O)O,
